Usually T/C stands for the ratio of treated to control. As usually defined, the IC50 is the midpoint of a concentration-inhibition curve. The low end stands for greater potency in that assay, the high end for weaker potency in that assay.

The record followed here is ChEMBL document CHEMBL1123247, “Nucleoside conjugates. 7. Synthesis and antitumor activity of 1-beta-D-arabinofuranosylcytosine conjugates of ether lipids” (J Med Chem, 1986).

The test system of assay [1] is L1210. The experiment in a line: Antitumor activity against the ip implanted L1210 leukemia in mice expressed as optimal dose (1-5qd treatment schedule) required to produce greatest increase in life span was determined. The format is functional, Mus musculus. In a few lines: (§1)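 DBA/2J mice, groups of 6 (23-28 g), were inoculated ip with 1 × 10^6 L1210 cells on day 0. Dosing was ip from 24 h, in 0.9% NaCl with 0.5% Tween-80 (sonicated solution or suspension). Mice were observed daily until death or day 45. Median survival T/C followed NCI protocols, and ILS = (T/C − 1) × 100. Active range means doses giving ILS ≥25%; optimal dose means greatest ILS.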

Assay [2] concerns L1210. The experiment in a line: Antitumor activity was determined against the ip implanted L1210 leukemia in mice by percent median survival rate (treated/control) at 5 mg/kg (treatment of 1-5qd schedule) dosage; 9.0/8.0. Format: functional, Mus musculus. Particulars: route intraperitoneal. The essentials:
(§2)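 DBA/2J mice, 23-28 g, in groups of 6, were inoculated ip with 1×10^6 L1210 cells on day 0. Dosing was ip starting 24 h later on the stated daily schedules. Conjugates were given as sonicated solutions and reference prodrugs as suspensions in 0.9% NaCl with 0.5% Tween-80. Mice were observed daily until death or 45 days. Median survival T/C was calculated from survivors per NCI protocols.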

The next assay has as its system Glioblastoma cell line. The experiment in a line: Compound was tested for the inhibition of glioblastoma. The format is functional, cell-based. As to conditions: Homo sapiens. The essentials:
(§3)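 Human leukemia and solid tumor cells in culture were exposed to compound for 48 h. Viability was scored by trypan blue dye exclusion. IC50 (50% inhibition) was estimated from response curves of three separate experiments.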

For assay [3], the system named is L1210. In words: Antitumor activity was determined against the ip implanted L1210 leukemia in mice by percent increase in life span at 5 mg/kg (treatment of 1-5qd schedule) dosage. Particulars: route intraperitoneal. Format: functional, Mus musculus. In a few lines:
(§4)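 DBA/2J mice in groups of 6 (wt 23-28 g) were inoculated ip with 1×10^6 L1210 cells on day 0. Dosing was ip from 24 h, in 0.9% NaCl with 0.5% Tween-80 (conjugates sonicated), across a range of doses. Mice were observed daily until death or 45 days. Median T/C was computed from survivors per NCI protocols, and ILS = (T/C − 1)×100.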

The test system of assay [4] is L1210. In words: Antitumor activity was determined against the ip implanted L1210 leukemia in mice by 45-day survivors in mice at 5 mg/kg (treatment of 1-5qd schedule) dosage. The format is functional, Mus musculus. Particulars: route intraperitoneal. The essentials: as §4
Another assay relates to NSCLC. The experiment in a line: Compound was tested for the inhibition of non- small cell lung cancer. Particulars: Homo sapiens. The format is functional, cell-based. The essentials:
as §3

Assay [5] relates to Small cell lung cancer cell line. The experiment in a line: Compound was tested for the inhibition of small cell lung cancer. Format: functional, cell-based. As to conditions: Homo sapiens. The essentials: as §3
In a further assay the test system is CML/BC. In words: Compound was tested for the inhibition of CML/BC(chronic myeloid leukemia, blast crisis). Format: functional, cell-based. As to conditions: Homo sapiens. The essentials:
as §3

For the next assay, the system named is HL-60. The experiment in a line: Compound was tested for the inhibition of human HL60 Leukemia. Format: functional, cell-based. In a few lines: as §3
The subject of another assay is AMML. In words: Compound was tested for the inhibition of AMML (acute myelomonocytic leukemia). Format: functional, cell-based. As to conditions: Homo sapiens. The essentials: as §3
Assay [6] relates to L1210. In words: Antitumor activity was determined against the ip implanted L1210 leukemia in mice by range in survival days at 5 mg/kg (treatment of 1-5qd schedule) dosage; Range is 8-9. The format is functional, Mus musculus. Particulars: route intraperitoneal. In a few lines:
as §2

The test system of assay [7] is L1210. The experiment in a line: Antitumor activity against the ic implanted L1210 lymphoid leukemia in mice expressed as optimal dose (1 qd treatment schedule) required to produce greatest increase in life span was determined. Format: functional, Mus musculus. The essentials: (§5)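 DBA/2J mice, groups of 6 (26-32 g), got 1 × 10^5 L1210 cells ic on day 0. Dosing was ip starting 24 h later, as a sonicated solution or suspension in 0.9% NaCl with 0.5% Tween-80, over a wide dose range. Mice were followed daily until death. Median survival T/C was taken from survivors per NCI protocols, and ILS = (T/C − 1) × 100. Active range means doses giving ILS ≥25%; optimal dose means greatest ILS.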

Assay [8] has as its system L1210. In words: Antitumor activity was determined against the ip implanted L1210 leukemia in mice by percent increase in life span at 200 mg/kg (treatment of 1qd schedule) dosage. As to conditions: route intraperitoneal. The format is functional, Mus musculus. The essentials: as §4
The subject of assay [9] is L1210. The experiment in a line: Antitumor activity was determined against the ic implanted L1210 lymphoid leukemia in mice by range in survival days at 100 mg/kg (1 qd treatment schedule) dosage; Range is 14-18. Format: functional, Mus musculus.
Assay [10] concerns P388. In words: Antitumor activity was determined against the ip implanted P388 leukemia in mice by percent increase in life span at 100 mg/kg (treatment of 1qd schedule) dosage. Particulars: route intraperitoneal.
The test system of assay [11] is P388. The experiment in a line: Antitumor activity against the ip implanted P388 leukemia in mice expressed as optimal dose (1 qd treatment schedule) required to produce greatest increase in life span was determined. The format is functional, Mus musculus. In a few lines:
(§6)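 P388 leukemia: 1 × 10^6 cells were given ip on day 0 to DBA/2J mice, groups of 6 (23-33 g). Treatment was ip from 24 h after inoculation, vehicle 0.9% NaCl with 0.5% Tween-80. Mice were observed daily until death or 45 days. Median survival T/C was calculated from survivors per NCI protocols, and ILS = (T/C − 1) × 100. Active range means doses giving ILS ≥25%; optimal dose means greatest ILS.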

In assay [12] the test system is L1210. In words: Antitumor activity was determined against the ic implanted L1210 lymphoid leukemia in mice by percent increase in life span at 100 mg/kg (1 qd treatment schedule) dosage. The format is functional, Mus musculus. In a few lines:
as §5

The subject of assay [13] is P388. In words: Antitumor activity was determined against the ip implanted P388 leukemia in mice by percent median survival rate (treated/control) at 100 mg/kg (treatment of 1qd schedule) dosage; >45.0/12.0. As to conditions: route intraperitoneal.
Assay [14] deals with L1210. In words: Antitumor activity was determined against the ip implanted L1210 leukemia in mice by 45-day survivors in mice at 200 mg/kg (treatment of 1qd schedule) dosage. The format is functional, Mus musculus. As to conditions: route intraperitoneal. The essentials:
as §4

In assay [15] the test system is P388. In words: Antitumor activity was determined against the ip implanted P388 leukemia in mice by range in survival days at 100 mg/kg (treatment of 1qd schedule) dosage; Range is 28->45. Particulars: route intraperitoneal.
The subject of assay [16] is L1210. The experiment in a line: Antitumor activity was determined against the ic implanted L1210 lymphoid leukemia in mice by […] at 100 mg/kg (1 qd treatment schedule) dosage; 17.5-7.0. The format is functional, Mus musculus. The essentials: as §5
Assay [17] concerns L1210. The experiment in a line: Antitumor activity was determined against the ip implanted L1210 leukemia in mice by change in […] at 200 mg/kg (treatment of 1qd schedule) dosage. Format: functional, Mus musculus. Particulars: route intraperitoneal. The essentials: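 DBA/2J mice, 6 per group (wt 23-28 g), inoculated ip with 1×10^6 L1210 cells on day 0. Treatment was given ip in 0.9% NaCl with 0.5% Tween-80, starting 24 h later. Weight change was taken on day 8. Mice were observed daily until death or 45 days. Median survival T/C and %ILS = (T/C − 1) × 100 came from survivors per NCI protocols, and 45-day survivors were counted.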

For assay [18], the system named is L1210. The experiment in a line: Antitumor activity was determined against the ip implanted L1210 leukemia in mice by range in survival days at 200 mg/kg (treatment of 1qd schedule) dosage; Range is 12->45. Format: functional, Mus musculus. As to conditions: route intraperitoneal. In a few lines:
as §2

Assay [19] deals with L1210. In words: Antitumor activity against ip implanted L1210 leukemia in mice expressed as active dose range (1 qd treatment schedule) required to produce increase in life span by >25% was determined; Range is 100-250. The format is functional, Mus musculus. In a few lines:
as §1

Assay [20] concerns P388. In words: Antitumor activity against ip implanted P388 leukemia in mice expressed as active dose range (1 qd treatment schedule) required to produce increase in life span by >25% was determined; Range is 50-100. The format is functional, Mus musculus. In a few lines:
as §6

In assay [21] the test system is P388. In words: Antitumor activity was determined against the ip implanted L1210 leukemia in mice by change in […] at 100 mg/kg (treatment of 1qd schedule) dosage. The format is functional, Mus musculus. As to conditions: route intraperitoneal, in the assay text read “P388 leukemia” for “L1210 leukemia”.
In assay [22] the test system is L1210. The experiment in a line: Antitumor activity was determined against the ic implanted L1210 lymphoid leukemia in mice by change in […] at 100 mg/kg (1 qd treatment schedule) dosage. The format is functional, Mus musculus. In a few lines:
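DBA/2J mice, 6 per group (wt 26-32 g), inoculated ic with 1×10^5 L1210 cells on day 0. Dosing ip began 24 h after inoculation, with a sonicated solution or suspension in 0.9% NaCl containing 0.5% Tween-80, given over a range of doses. Animals were followed daily until death. Body weight change, median survival T/C, and %ILS = (T/C − 1) × 100 were computed from survivors per NCI protocols.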

For assay [23], the system named is L1210. The experiment in a line: Antitumor activity was determined against the ip implanted L1210 leukemia in mice by median survival time at 200 mg/kg (treatment of 1qd schedule) dosage; 17.5/7.0. As to conditions: route intraperitoneal.
Assay [24] has as its system L1210. The experiment in a line: Antitumor activity against the ip implanted L1210 leukemia in mice expressed as optimal dose (1 qd treatment schedule) required to produce greatest increase in life span was determined. Format: functional, Mus musculus. The essentials:
as §1

A further assay concerns P388 leukemia (mouse). The experiment in a line: Antitumor activity was determined against the ip implanted P388 leukemia in mice by 45-day survivors in mice at 100 mg/kg (treatment of 1qd schedule) dosage. Particulars: route intraperitoneal.

Regarding `CCCCCCCCCCCCCCCCCCOC[C@H](COP(=O)([O-])OCC[N+](C)(C)C)OC` [(R)-EDELFOSINE], the Optimal dose in the assay with L1210 [1] was determined as 5 mg/kg/day. In the assay with L1210 [2], the T/C is 9%. Also, the IC50 in the assay with Glioblastoma cell line came to 20 µM; in the assay on NSCLC it was 21 µM; in [5], 24 µM; in the assay on CML/BC, 1.5 µM; with HL-60, 2.5 µM; in the assay with AMML, 3.3 µM. Moreover, the ILS in the assay on L1210 [3] worked out at 13. Moreover, in the assay on L1210 [4], the Survivors stood at 0. Moreover, the Range in the assay on L1210 [6] was 8.

For `CCCCCCCCCCCCCCCC(=O)OC[C@H]1O[C@@H](n2ccc(N)nc2=O)[C@@H](O)[C@@H]1O`, the Optimal dose with L1210 [7] was determined as 100 mg; in the assay on P388 [11] it was 100 mg; with L1210 [24], 200 mg/kg/day. For the same compound, the ILS in the assay on L1210 [8] was 150; in the assay with P388 [10], over 275; in the assay with L1210 [12], 150. Further, the Range in the assay with L1210 [9] is recorded as 14; in the assay with P388 [15], 28; in the assay on L1210 [18] it was 12. For the same compound, the median survival time in the assay with P388 [13] was over 45 days; in the assay on L1210 [16] it was 17.5 days; in the assay on L1210 [23] it was 17.5 days. Moreover, the Survivors was determined as 1 in the assay on L1210 [14] and 4 in the assay with P388 leukemia (mouse). Besides, the Weight change is reported as 2 g mouse-1 with L1210 [17], 0.3 g mouse-1 in the assay on P388 [21] and -2.03 g mouse-1 in the assay on L1210 [22]. In addition, the Active dose range with L1210 [19] was 100 mg/kg/day; in the assay on P388 [20] it was 50 mg/kg/day.
